pIC50: −log10 of the molar value. The source made the active and inactive calls. The rule behind the calls is not given here.
Assays:
[1] = test system: BJ; assay: Induction of DNA damage n human BJ cells expressing SV40 early protein EHLT assessed as increase in gamma-H2Ax phosphorylation at 0.5 uM; type: functional
Summary of the method: (§1)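 BJ-EHLT and BJ-hTERT fibroblasts exposed to a range of concentrations for 24 h. Fixed in 2% formaldehyde, permeabilized in 0.25% Triton X-100, immunostained for γ-H2AX and 53BP1. Percentage of positive cells scored. Three independent experiments, SD.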

[2] = test system: BJ; assay: Induction of telomere dysfunction induced foci n human BJ cells expressing SV40 early protein EHLT assessed as increase in gamma H2AX/TRF1 co-localization at 1 uM by Deconvolution microscopy; type: functional
Summary of the method: (§2)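 BJ-EHLT cells stained for TRF1 together with γ-H2AX or 53BP1 and imaged by deconvolution microscopy. Cells with four or more γ-H2AX/TRF1 foci scored as TIF positive; percentage of TIF-positive cells and mean TIFs per nucleus recorded. Mean of three experiments, SD.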

[3] = test system: Nucleic Acid; assay: Stabilization of human duplex DNA T-loop assessed as change in melting temperature at 1 uM by FRET assay; type: nucleic-acid assay
[4] = target: Telomerase reverse transcriptase (Homo sapiens, UniProt O14746); assay: Inhibition of human Telomerase activity in cell free system by TRAP assay
Summary of the method: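 Cell-free TRAP: protein extract incubated with compound at 1 to 50 μM so telomerase elongates the substrate oligonucleotide. Before PCR, phenol/chloroform/isoamyl-alcohol (50:49:1) extraction removes the ligand and DNA is precipitated overnight at -20 °C. Amplification uses a 36 bp ITAS; products are resolved on 12% PAGE and stained with SYBR Green. Signals are corrected by the no-extract control and normalized to untreated, giving dose-response IC50. Mean of three experiments.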

[5] = test system: BJ; assay: Induction of DNA damage response in human BJ cells expressing SV40 early region EHLT assessed as phosphorylation of […] after 24 hrs by immunofluorescence method; type: functional, cell-based; summary of the method: as §1
[6] = test system: BJ; assay: Cell cycle arrest in human BJ cells expressing TERT assessed as accumulation at S stage at 0.5 uM after 72 hrs by propidium iodide staining based flow cytometry (reference value: 10%); type: ADME
[7] = test system: BJ; assay: Antiproliferative activity against human BJ cells expressing TERT at 3 uM after 2 to 8 days by trypan blue assay; type: functional, cell-based; settings: 0.5 uM, in the assay text read “at 0.5 uM” for “at 3 uM”
Summary of the method: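 Cells seeded at 5 ×10^4 per dish; compounds freshly dissolved and added to the medium 24 h after plating, at 0.5 μM or 3 μM (3 μM only for one derivative). Cell number by Coulter counting and viability by trypan blue exclusion daily, day 1 to day 8. Growth inhibition of treated vs untreated cells calculated at days 2, 4, 6 and 8. Representative experiments in quintuplicate, SD shown.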

[8] = test system: BJ; assay: Induction of telomere dysfunction induced foci n human BJ cells expressing SV40 early protein EHLT assessed as increase in 53BP1/TRF1 co-localization by Deconvolution microscopy; type: functional, cell-based; summary of the method: as §2
[9] = test system: BJ; assay: Cell cycle arrest in human BJ cells expressing TERT assessed as accumulation at G2/M stage at 0.5 uM after 48 hrs by propidium iodide staining based flow cytometry (reference value: 6%); type: ADME
[10] = test system: BJ; assay: Cell cycle arrest in human BJ cells expressing TERT assessed as accumulation at S stage at 0.5 uM after 24 hrs by propidium iodide staining based flow cytometry (reference value: 21%); type: ADME
[11] = test system: Nucleic Acid; assay: Binding affinity to human 21-TT G-quadruplex DNA structure at 1:5 DNA to calf thymus DNA ratio by competitive inhibition assay; type: nucleic-acid assay; set-up: concentration or dose not given beside the values
Summary of the method: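 ESI-MS competition: quadruplex DNA and ligand each 5 μM final, plus calf thymus DNA at duplex/quadruplex ratios 1 and 5 (by phosphate concentration), in ammonium acetate. Percentage bound quadruplex and normalized bound quadruplex (N%) measured by mass spectrometry. SD over at least three independent experiments.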

[12] = test system: BJ; assay: Delocalization of TRF1 protein from […] in human BJ cells expressing SV40 early protein EHLT by chromatin immunoprecipitation assay; type: functional, cell-based
Summary of the method: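 BJ-EHLT cells treated 24 or 72 h. Formaldehyde-crosslinked chromatin immunoprecipitated with anti-TRF1, anti-TRF2 or anti-POT1; β-actin antibody as negative control. Precipitates blotted and probed for telomeric repeats (ALU probe as nonspecific). Densitometry gives percentage of precipitated DNA relative to input (10% and 1%). Four independent experiments, SD.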

[13] = test system: Nucleic Acid; assay: Binding affinity to human 21-TT G-quadruplex DNA structure assessed as bound DNA at 5:10 DNA to drug ratio by electrospray ionization mass spectrometry; type: nucleic-acid assay
Summary of the method: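 ESI-MS in 150 mM ammonium acetate; DNA 5 μM final (per duplex or quadruplex unit); ligand at drug/DNA ratios 0.5 to 4. Methanol (15%) added just before injection, after binding equilibrium. K1 and K2 for 1:1 and 2:1 complexes, and % bound DNA, taken from relative peak intensities assuming equal response factors. At least three repeats.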

[14] = test system: BJ; assay: Induction of DNA damage response in human BJ cells expressing human TERT assessed as phosphorylation of […] at 1 uM after 24 hrs by immunofluorescence; type: functional, cell-based; summary of the method: as §1
[15] = test system: BJ; assay: Induction of telomere dysfunction induced foci n human BJ cells expressing SV40 early protein EHLT assessed as increase in gamma H2AX/TRF1 co-localization by Deconvolution microscopy; type: functional, cell-based; summary of the method: as §2

Sequence of Telomerase reverse transcriptase (O14746 whole entry): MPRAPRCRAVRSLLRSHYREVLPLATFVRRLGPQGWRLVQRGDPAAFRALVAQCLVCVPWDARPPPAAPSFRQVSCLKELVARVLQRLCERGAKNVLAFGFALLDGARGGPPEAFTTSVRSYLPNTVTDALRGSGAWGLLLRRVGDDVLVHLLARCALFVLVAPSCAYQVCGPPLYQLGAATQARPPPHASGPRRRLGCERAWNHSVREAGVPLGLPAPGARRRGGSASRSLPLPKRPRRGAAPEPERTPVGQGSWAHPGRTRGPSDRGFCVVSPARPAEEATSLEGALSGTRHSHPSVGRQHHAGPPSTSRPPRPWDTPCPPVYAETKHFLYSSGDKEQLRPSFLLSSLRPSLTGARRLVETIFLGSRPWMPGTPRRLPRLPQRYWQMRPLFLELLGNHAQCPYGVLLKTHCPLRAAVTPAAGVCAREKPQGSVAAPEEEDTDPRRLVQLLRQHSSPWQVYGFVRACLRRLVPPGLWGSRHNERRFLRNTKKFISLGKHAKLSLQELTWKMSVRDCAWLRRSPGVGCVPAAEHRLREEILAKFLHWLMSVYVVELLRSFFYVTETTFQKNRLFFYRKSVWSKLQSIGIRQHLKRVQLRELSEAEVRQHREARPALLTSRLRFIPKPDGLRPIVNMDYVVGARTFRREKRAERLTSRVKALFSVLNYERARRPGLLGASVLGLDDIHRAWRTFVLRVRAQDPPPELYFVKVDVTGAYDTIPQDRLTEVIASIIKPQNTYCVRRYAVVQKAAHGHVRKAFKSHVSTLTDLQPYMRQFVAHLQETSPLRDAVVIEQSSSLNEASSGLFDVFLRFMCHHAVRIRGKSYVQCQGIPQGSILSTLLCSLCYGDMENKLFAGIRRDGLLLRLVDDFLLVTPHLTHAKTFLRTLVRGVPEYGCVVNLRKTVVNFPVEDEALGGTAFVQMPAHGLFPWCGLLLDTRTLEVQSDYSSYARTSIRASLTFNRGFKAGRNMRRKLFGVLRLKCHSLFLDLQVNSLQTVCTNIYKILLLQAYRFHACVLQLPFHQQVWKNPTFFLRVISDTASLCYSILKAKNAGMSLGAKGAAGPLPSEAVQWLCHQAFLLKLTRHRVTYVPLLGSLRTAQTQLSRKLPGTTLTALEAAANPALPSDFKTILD

ΔTm [3]: -0.2 °C
pIC50 [4]: 5.00
Activity [6]: 7.6%
Activity [9]: 7.6%
Activity [10]: 21.1%
Activity [11]: 39%
Activity [13]: 75%
SMILES: O=C1c2ccc3c4ccc5c6c(cc(N7CCCCC7)c(c7ccc(c2c37)C(=O)N1CCOCCN1CCCCC1)c64)C(=O)N(CCOCCN1CCCCC1)C5=O
Activity [1]: 50%
Activity [2]: 50%
Activity [5]: Active
Activity [7]: Non-toxic
Activity [8]: Active
Activity [12]: inactive
Activity [14]: inactive
Activity [15]: Active

Reference: ChEMBL document CHEMBL1687886, “N-cyclic bay-substituted perylene G-quadruplex ligands have selective antiproliferative effects on cancer cells and induce telomere damage” (J Med Chem, 2011)
